Published values pooled from the literature.
Compare with care: the assays were run in different laboratories.
Target: Dual specificity tyrosine-phosphorylation-regulated kinase 1A (DYRK1A, Homo sapiens, UniProt Q13627)
Effect on: enzyme activity
Mode: inhibitor

O=C(O)c1ccc2c(c1)nc(NCCc1ccccc1)c1ncncc12
remaining activity (radiometric; 1 µM): 19%

FC(F)c1nc2ccccc2n1-c1nc(N2CCOCC2)nc(N2CCOCC2)n1
remaining activity (10 µM): 78%

O=C(Nc1cnn(-c2csc(C(=O)NC3COC3)c2)c1)Nc1ccccc1Cl
remaining activity (5 µM): 86%

CC(C)(O)[C@H]1CC[C@H](Nc2ccc3ncc(-c4cccc(C(F)(F)F)c4)n3n2)CC1
remaining activity (1 µM): 22.1%

COc1cccc(Nc2nc3cc(C(=O)O)ccc3c3cnccc23)c1
remaining activity (radiometric; 1 µM): 2%

CC(C)(C)C(=O)c1sc(NC2CCCCC2)nc1N
remaining activity (10 µM): 88%

CCN(CC)CCNC(=O)c1c(C)[nH]c(/C=C2\C(=O)Nc3ccc(Cl)cc32)c1C
remaining activity (0.5 µM): 47.2%

COc1cc(Nc2cnc(C#N)c(O[C@H](C)CN(C)C)n2)ncc1-c1cnn(C)c1
remaining activity (radiometric; 10 µM): 79%

Nc1nc(Nc2ccccc2)sc1C(=O)c1c(F)cccc1F
remaining activity (10 µM): 10%

O=C(O)c1ccc2c(c1)nc(Nc1ccc(Cl)cc1)c1ncncc12
remaining activity (radiometric; 1 µM): 3%

CC(C)(C)c1nc2c(s1)c1nc(N)ncc1c1ccc(NS(=O)(=O)c3c(F)cccc3F)c(F)c12
remaining activity (radiometric; 1 µM): 88%

O=C(O)c1ccc2c(c1)nc(Nc1cccc(F)c1)c1ccncc12
remaining activity (radiometric; 1 µM): 0%

O=c1c2ccccc2[nH]c(=S)n1CCN1CCC(=C(c2ccc(F)cc2)c2ccc(F)cc2)CC1
remaining activity (0.5 µM): 99.9%

O=C(O)c1ccc2c(c1)nc(NCCc1ccccc1)c1ccncc12
remaining activity (radiometric; 1 µM): 10%

O=C(O)c1ccc2c3c1cccc3c(=O)n1c3ccccc3nc21
remaining activity (0.5 µM): 55.5%
